procasp3 activ = activates human procaspase-3. recombinant procaspase-3 D3A, Ac-DEVD-pNA absorbance 405 nm. 330,000 compounds, 0.11% hits. P42574. activation, % at 8.5 µM;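 active means activation above the mean of all tested compounds plus 3 SD, cut at about 21% in these data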
Target sequence (P42574 whole entry D9A/D28A/D175A): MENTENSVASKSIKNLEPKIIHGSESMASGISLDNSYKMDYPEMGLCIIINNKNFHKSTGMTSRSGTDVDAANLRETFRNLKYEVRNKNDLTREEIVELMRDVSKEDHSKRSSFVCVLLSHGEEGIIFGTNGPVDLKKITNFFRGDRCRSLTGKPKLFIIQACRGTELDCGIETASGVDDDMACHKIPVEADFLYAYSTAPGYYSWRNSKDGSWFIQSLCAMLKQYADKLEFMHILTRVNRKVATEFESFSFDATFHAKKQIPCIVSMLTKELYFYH
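Evaluation: percent activation relative to control range; Material: Procaspase-3 D3A mutant, all three cleavage aspartates alanine; Compound: single dose, 8.5 µM nominal compound, 0.8% DMSO; Replication: one well per compound; Signal: absorbance at 405 nm, 0 and 120 min; Schedule: 1 h preincubation plus 2 h reaction at 25 °C.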
CHT allo act = allosteric activators of human choline transporter CHT | AID 488977 | 310,000 compounds, 0.49% hits | CHT-expressing cells, membrane potential dye, choline EC20; hits give high values; LV-AA mutant CHT in HEK293 cells | B-score at 10 µM | Q9GZV3;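 active means initial fluorescence not abnormally high and integrated response B-score, plate-corrected, over 3 SD above library mean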
CHT inh = inhibitors of human choline transporter CHT. CHT-expressing cells, membrane potential dye, choline response; hits give low values. Q9GZV3. 310,000 compounds, 0.86% hits. B-score at 10 µM;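 active means B-score over 3 SD under the library average, and starting fluorescence ratio not unusually high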;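 further: choline stimulus applied at its EC90 after an EC20 pre-addition; B-score computed on integrated fluorescence ratio after choline addition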
procasp7 counter = counter-screen for procaspase-3 activators: activators of human procaspase-7 | P55210 | recombinant procaspase-7, Ac-DEVD-pNA absorbance 405 nm; D23A/D198A/D206A triple mutant, cannot self-cleave; scale: DMSO 0, 5 µM enzyme 100 | activation, % at 8.5 µM | 330,000 compounds, 0.093% hits;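 active means percent activation above the screen-wide mean plus 3 SD, cut at about 25% in these data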
Target sequence (P55210 whole entry D23A/D198A/D206A): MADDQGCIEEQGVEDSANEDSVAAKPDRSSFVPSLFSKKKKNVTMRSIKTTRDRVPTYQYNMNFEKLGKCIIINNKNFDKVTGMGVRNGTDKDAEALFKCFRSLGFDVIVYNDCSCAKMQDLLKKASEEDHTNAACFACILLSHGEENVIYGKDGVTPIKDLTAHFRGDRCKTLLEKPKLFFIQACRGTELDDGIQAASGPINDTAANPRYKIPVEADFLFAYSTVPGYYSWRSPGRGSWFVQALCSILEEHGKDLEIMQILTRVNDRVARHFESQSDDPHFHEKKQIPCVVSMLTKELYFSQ
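Assay system: Uncleavable procaspase-7 mutant enzyme / Input: 2 µM procaspase-7 mutant as dispensed / Dosing: single nominal 8.5 µM compound dose, 0.8% DMSO final / Timing: 1 h enzyme–compound preincubation and 2 h substrate reaction, both 25 °C / Detection: p-Nitroaniline absorbance at 405 nm, read at 0 and 120 min / Replication: singlicate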
CHT act confirm = human CHT activation, confirmatory screen; shares compounds with CHT allo act; CHT-expressing cells, membrane potential dye fluorescence (FDSS); % of choline EC20–EC90 response window; HEK293 expressing CHT LV-AA mutant; choline added at its EC20; activation, % at 10 µM; 2,500 compounds, 91% hits; AID 504833;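 active means primary screen active, with duplicate mean activation above negative control mean plus 3 SD, cut at about 11% in these data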
HEK293 MP dye = counter-screen for CHT activators: effect in parental HEK293 cells; 2,500 compounds, 62% hits; membrane potential dye fluorescence (FDSS); measured after EC20 choline addition; ratio readout change at 10 µM, hits read low; shares compounds with CHT allo act;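 active means duplicate-averaged ratio beyond 3 SD from buffer wells, up or down, though filed actives are nearly all decreases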
Large screens that a line does not name were inactive (follow-up assays come after a bar, where shown). Compounds with a hit are over-represented: about 1.3% of the library has one in this group of screens.

CCn1cc(C(=O)OCC(=O)NCc2ccc3c(c2)OCO3)c(=O)c2ccc(C)nc21	CHT allo act 10.2 | CHT act confirm 60.5 | HEK293 MP dye -56.2
OC[C@@H](O)[C@@H](O)[C@H](O)[C@H](O)CO	none
COc1ccccc1C(=O)NCCC(=O)Nc1ccc(S(=O)(=O)N2CCC(C)CC2)cc1	none (no result: CHT allo act, CHT inh)
CN1CCc2c(sc(NC(=O)c3cc(Cl)sc3Cl)c2C(N)=O)C1	none | CHT act confirm 21.6 | HEK293 MP dye inactive
CCn1c(SCCN2CCOCC2)nc2c1c(=O)n(C)c(=O)n2C	none | CHT act confirm 48.7 | HEK293 MP dye -38.3
CN(C1(C)CCS(=O)(=O)C1)S(=O)(=O)c1ccc2ccccc2c1 (stereo unspecified)	none
CN1CCN(CCCNC(=O)c2cn(C)c3ccc(S(=O)(=O)N(C)C)cc3c2=O)CC1	CHT allo act 6.87 | CHT act confirm 41.3 | HEK293 MP dye -22.7
CCCCCNc1nc(NCCCO)c(C#N)c2c1CN(C)CC2	none | CHT act confirm 32 | HEK293 MP dye -29
Cc1cc(N2CCOCC2)nc2ccc(NC(=S)NCCC(C)C)cc12	none | CHT act confirm 19 | HEK293 MP dye -25
Cn1ccnc1-c1nnn(-c2ccc(Cl)c(Cl)c2)n1	none
COc1ccc(NCc2ccc(OC)c(OC)c2)cc1	none
CC(C)CCOc1ccc(C(=O)NCC(c2ccco2)N(C)C)cc1 (stereo unspecified)	none
O=[N+]([O-])c1ccc(S(=O)(=O)Nc2ccc(-c3ccc(N4CCCC4)nn3)cc2)cc1	none | CHT act confirm 15 | HEK293 MP dye inactive
COc1ccc(CN(C)C(=O)c2ccccc2Sc2ccccc2C#N)cc1OC	none
CCN1CCN(CCNC(=O)c2ccc(/C=C3/Sc4ccccc4N(Cc4cccc(Cl)c4)C3=O)cc2)CC1	none | CHT act confirm 17.3 | HEK293 MP dye -27.8
Cc1cc(C)n2[nH]c(=O)c(N=Nc3ccc(S(N)(=O)=O)cc3)c2n1	CHT allo act 9.18 | CHT act confirm 70.4 | HEK293 MP dye -80.6
CC(C)CN1CCN(Cc2cccn2-c2ccc(Cl)cn2)CC1CCO (stereo unspecified)	none | CHT act confirm 54.0 | HEK293 MP dye inactive
C=CCOC(=O)C1=C[C@@H](c2csc3ccccc23)C[C@@H](OCCCCO)O1	none | CHT act confirm 20 | HEK293 MP dye inactive
CCOc1cccc(CN2CCCC(N3CCc4cc(OC)c(OC)cc4C3)C2)c1O (stereo unspecified)	none
COc1ccc(Nc2nccc(N(C)C)c2C#N)cc1	none | CHT act confirm 49.8 | HEK293 MP dye -42.4
CCOc1ccc(N(CC(=O)Nc2ccc(OC)cc2)S(=O)(=O)c2c(C)noc2C)cc1	none
COc1ccc(S(=O)(=O)N2CCCCCC2)cc1C(=O)N1CCCC(C(F)(F)F)C1 (stereo unspecified)	CHT allo act 10.3 | CHT act confirm 15.1 | HEK293 MP dye inactive
Cn1c(=O)c2c(nc(CN3CCN(c4ccccc4)CC3)n2CCc2ccccc2)n(C)c1=O	none
CCCC[C@H]1COCCS(=O)(=O)N1Cc1ccccc1F	none
Cc1ccc(C)c(-c2[nH]ncc2CN2CCCC(CO)(Cc3ccccc3C)C2)c1 (stereo unspecified)	CHT allo act 6.45 | CHT act confirm 16.6 | HEK293 MP dye inactive
CSc1ccc(/C=C/C(=O)c2c(O)cc(C)oc2=O)cc1	none
Brc1ccc2nc(-c3ccncc3)c(NC3CCCC3)n2c1	none
Cn1c(=O)c2c(nc(SCCN3CCOCC3)n2C)n(C)c1=O	none | CHT act confirm 51.3 | HEK293 MP dye -51.5
Oc1ccc(-c2nc3cnccn3c2Nc2ccc3c(c2)OCCO3)cc1	CHT allo act 8.28 | CHT act confirm inactive | HEK293 MP dye inactive
COC(=O)COc1ccc(-c2ccc(F)cc2)cc1C=O	none
O=C(CN1C(=O)NC2(CCOc3ccccc32)C1=O)NCc1ccccc1 (stereo unspecified)	none (no result: CHT allo act, CHT inh)
CCOc1ccc2[nH]c(C)cc(=O)c2c1	none
Brc1ccc2nc(-c3cccs3)c(NCC3CCCO3)n2c1 (stereo unspecified)	CHT allo act 6.66 | CHT act confirm inactive | HEK293 MP dye inactive
COc1ccc(OC)c(C(c2nnnn2Cc2ccccc2)N2CCN(C3CCCCC3)CC2)c1 (stereo unspecified)	none | CHT act confirm 10 | HEK293 MP dye inactive
COc1cccc(OC)c1C(=O)OCC(=O)N(c1ccccc1)C1CCCCC1	none (no result: CHT allo act, CHT inh)
CCCNC(=O)c1ccc2nc(-c3ccccc3)c(-c3ccccc3)nc2c1	none
CN(C)C1=NCCN1CC1CCCCC1	none
O=C(c1cccc(C(F)(F)F)c1)N1CCC2(CC1)NCCc1[nH]cnc12	none
O=C(COC(=O)c1cc([N+](=O)[O-])ccc1N1CCOCC1)NCc1ccc(F)cc1	none | CHT act confirm 56 | HEK293 MP dye inactive
COc1ccc(CN2CC(C(=O)NCCCN3CCCC(C)C3)CC2=O)cc1 (stereo unspecified)	none
Cn1c(=O)c2c(nc(N3CCN(C(=O)c4ccco4)CC3)n2CCSc2ncccn2)n(C)c1=O	CHT allo act 7.12 | CHT act confirm 56.7 | HEK293 MP dye -58
COCCN(C(=O)CCC(=O)Nc1cc(C)on1)C(C(=O)NC1CCCC1)c1ccc(C(C)C)cc1 (stereo unspecified)	none
COc1ccc(/C=N/N(C)C2=NCCN2)c(OC)c1OC	CHT allo act 6.97 | CHT act confirm 48.4 | HEK293 MP dye -29.6
CC(C)c1ccc(NC(=O)c2cc([N+](=O)[O-])ccc2N2CCOCC2)cc1	none | CHT act confirm 29 | HEK293 MP dye inactive
Cc1ccc(NC(=O)c2cc([N+](=O)[O-])ccc2N2CCOCC2)cc1C	none
COc1ccc2c(c1)N1CCN=C1N2C	CHT allo act 8.9 | CHT act confirm 64.8 | HEK293 MP dye -65.2
O=C(NCC(=O)N1CC(O)CC1C(=O)N1CC(O)CC1C(=O)OCc1ccccc1)OCc1ccccc1 (stereo unspecified)	none
COc1ccc(/C=C2\Oc3cc(OCC(N)=O)ccc3C2=O)cc1OC	CHT allo act 6.24 | CHT act confirm 46.0 | HEK293 MP dye -37.3
CC(C)Oc1ccc(C(CCNCc2ccc(O)cc2)c2ccccc2)cc1 (stereo unspecified)	none (no result: procasp3 activ, procasp7 counter)
Cn1c(=O)c(=O)n(C)c2cc(N3CCCCC3)c(NS(=O)(=O)c3ccc([N+](=O)[O-])cc3)cc21	CHT allo act 10 | CHT act confirm 52 | HEK293 MP dye -47
CC1(NC(=O)Cc2c(F)cccc2Cl)CCS(=O)(=O)C1 (stereo unspecified)	none (no result: CHT allo act, CHT inh)
CCN(CC)c1nc2c(c(=O)n(C)c(=O)n2C)n1CCCc1ccccc1	none
O=C(Nc1cccc(Cl)c1N1CCOCC1)c1cc([N+](=O)[O-])ccc1N1CCOCC1	none | CHT act confirm 13 | HEK293 MP dye inactive
FC(F)Oc1ccc(-n2cc(-c3ccccc3)[n+]3c2CCCCC3)cc1	none
CCOc1ccc(Cc2c(Cl)nc(SC)nc2N(C)C)cc1	CHT allo act 6.39 | CHT act confirm 27.6 | HEK293 MP dye inactive

Screening data: PubChem, several laboratories
